27 compounds from ChEMBL document CHEMBL1154060, “Synthesis and structure-activity relationship of Huprine derivatives as human acetylcholinesterase inhibitors” (Bioorg Med Chem, 2009) can be followed below.

One assay has as its target Acetylcholinesterase (Homo sapiens, UniProt P22303). The experiment in a line: Inhibition of human recombinant AChE […] by Ellman's assay. In general terms: Ellman's reagent forms a yellow product with free thiols.
Assay [1] concerns the target T1, Cholinesterase (Homo sapiens, UniProt P06276). The experiment in a line: Inhibition of human recombinant BuChE by Ellman's assay. In short, it runs like this: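 Ellman assay at 25 °C with 125 pM recombinant human enzyme: AChE with acetylthiocholine iodide, BuChE with butyrylthiocholine, substrate at 0.53 mM. Buffer was 0.1 M phosphate pH 7.4 with 15 mM NaCl, NaN3, BSA and DTNB. Inhibitor was preincubated with enzyme for at least 30 min. Rate read at 414 nm for 20 min against an inhibitor-free 100% control. Generally at least triplicate; IC50 by nonlinear regression.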

The species named for a further assay is Homo sapiens. The experiment in a line: Selectivity ratio of IC50 for human recombinant BuChE to IC50 for human recombinant AChE.
Assay [2] has as its target T1, Cholinesterase. The experiment in a line: Inhibition of human recombinant BuChE assessed as enzyme activity reversion at 100 uM by Ellman's assay.
The target in assay [3] is T1, Cholinesterase. The experiment in a line: Inhibition of human recombinant BuChE assessed as enzyme activity reversion at 10 uM by Ellman's assay.

T1 sequence (P06276 whole entry): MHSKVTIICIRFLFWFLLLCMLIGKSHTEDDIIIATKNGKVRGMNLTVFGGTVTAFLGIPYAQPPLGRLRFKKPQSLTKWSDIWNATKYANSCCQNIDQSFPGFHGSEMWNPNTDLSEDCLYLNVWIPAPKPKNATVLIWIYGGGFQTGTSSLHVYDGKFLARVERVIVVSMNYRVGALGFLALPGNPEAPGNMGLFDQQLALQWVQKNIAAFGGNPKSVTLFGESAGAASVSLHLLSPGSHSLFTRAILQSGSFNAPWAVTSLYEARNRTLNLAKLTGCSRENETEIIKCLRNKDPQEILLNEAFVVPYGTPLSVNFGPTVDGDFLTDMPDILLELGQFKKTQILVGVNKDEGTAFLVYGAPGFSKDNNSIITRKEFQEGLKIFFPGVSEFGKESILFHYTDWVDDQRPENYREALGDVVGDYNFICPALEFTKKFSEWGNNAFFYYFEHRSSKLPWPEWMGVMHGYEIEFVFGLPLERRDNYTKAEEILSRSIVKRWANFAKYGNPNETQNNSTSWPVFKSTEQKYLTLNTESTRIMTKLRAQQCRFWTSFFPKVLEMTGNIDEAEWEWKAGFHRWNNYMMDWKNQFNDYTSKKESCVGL
Sequence of Acetylcholinesterase (P22303 whole entry): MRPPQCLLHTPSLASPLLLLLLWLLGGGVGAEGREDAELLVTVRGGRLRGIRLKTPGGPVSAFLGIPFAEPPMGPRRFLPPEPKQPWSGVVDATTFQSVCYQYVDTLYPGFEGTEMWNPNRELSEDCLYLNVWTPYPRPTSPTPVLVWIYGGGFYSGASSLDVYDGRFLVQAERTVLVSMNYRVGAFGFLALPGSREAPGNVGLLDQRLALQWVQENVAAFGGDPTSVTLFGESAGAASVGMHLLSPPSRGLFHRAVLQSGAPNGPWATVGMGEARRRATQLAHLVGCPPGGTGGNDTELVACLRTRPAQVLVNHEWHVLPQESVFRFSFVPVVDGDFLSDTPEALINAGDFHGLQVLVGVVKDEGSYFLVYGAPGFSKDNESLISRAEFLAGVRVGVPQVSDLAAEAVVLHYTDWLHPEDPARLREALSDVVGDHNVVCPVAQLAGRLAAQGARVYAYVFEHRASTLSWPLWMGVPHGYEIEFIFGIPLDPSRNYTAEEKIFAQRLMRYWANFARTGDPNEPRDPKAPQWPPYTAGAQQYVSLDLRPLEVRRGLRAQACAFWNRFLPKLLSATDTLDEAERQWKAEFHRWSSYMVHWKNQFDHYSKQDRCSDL

In general, IC50 refers to the concentration needed to halve the response being measured. As for `CC1=CC2Cc3nc4cc(Cl)ccc4c(NC(=O)CCl)c3C(C1)C2` (racemic), the IC50 on Acetylcholinesterase amounted to 2.51 µM.

`CC1=CC2Cc3nc4cc(Cl)ccc4c(Cl)c3C(C1)C2` (racemic): the 50% inhibitory concentration (IC50) on Acetylcholinesterase was 22.4 µM.

For the compound `CSc1n[nH]c2nc3c(c(N)c12)C1CC(C)=CC(C3)C1` (racemic), on Acetylcholinesterase, the IC50 is 50 µM.

On to `CC1=CC2Cc3nc4oc(C5CCC5)nc4c(N)c3C(C1)C2` (racemic), for which the IC50 at Acetylcholinesterase turned out to be 27.1 µM.

Regarding `CCC1=CC2Cc3nc4cc(Cl)ccc4c(NCCN=[N+]=[N-])c3C(C1)C2` (racemic), the IC50 on Acetylcholinesterase was 0.0137 µM; at Cholinesterase [1] it was 0.824 µM. Besides, the Ratio IC50 in the assay filed under Homo sapiens stood at 60.

As to `CC1=CC2Cc3nc4[nH]ncc4c(N)c3C(C1)C2` (racemic), on Acetylcholinesterase, the IC50 amounted to 50 µM.

On to `CCC1=CC2Cc3nc4ncccc4c(N)c3C(C1)C2` (racemic), for which the 50% inhibitory concentration (IC50) on Acetylcholinesterase was 0.855 µM.

Turning to `CCCSc1nc2nc3c(c(N)c2s1)C1CC(C)=CC(C3)C1` (racemic), at Acetylcholinesterase, the IC50 worked out at 7.69 µM.

In the case of `CCCSc1nc2nc3c(c(N)c2s1)C1CC(CC)=CC(C3)C1` (racemic), the concentration for half-maximal inhibition (IC50) on Acetylcholinesterase was found to be 7.27 µM.

Take `CCC1=CC2Cc3nc4cc(Cl)ccc4c(NCCO)c3C(C1)C2` (racemic): the figures for the IC50 on Acetylcholinesterase and at Cholinesterase [1] were 0.00675 µM and 3.64 µM, respectively. Also, the Ratio IC50 in the assay listed under Homo sapiens stood at 540.

In the case of `CC1=CC2Cc3nc4oc(C)c(C)c4c(N)c3C(C1)C2` (racemic), the IC50 at Acetylcholinesterase is 4.78 µM.

Take `CCC1=CC2Cc3nc4oc(C)c(C)c4c(N)c3C(C1)C2` (racemic): the IC50 at Acetylcholinesterase turned out to be 6.45 µM.

Consider `CC1=CC2Cc3nc4ncccc4c(N)c3C(C1)C2` (racemic), for which the IC50 on Acetylcholinesterase was 0.81 µM; at Cholinesterase [1], 0.342 µM. Further, the Ratio IC50 in the assay filed under Homo sapiens was 0.4.

For the compound `CCC1=CC2Cc3nc4cc(Cl)ccc4c(Cl)c3C(C1)C2` (racemic), the half-maximal inhibitory concentration (IC50) at Acetylcholinesterase was determined as 19.2 µM.

Take `CCC1=CC2Cc3nc4cnccc4c(N)c3C(C1)C2` (racemic): the IC50 on Acetylcholinesterase was 0.664 µM.

For `CCC1=CC2Cc3nc4cc(OC)c(OC)cc4c(N)c3C(C1)C2` (racemic), the IC50 at Acetylcholinesterase worked out at 5.1 µM.

Take `CC1=CC2Cc3nc4cc(Cl)ccc4c(NCCO)c3C(C1)C2` (racemic): the half-maximal inhibitory concentration (IC50) at Acetylcholinesterase was determined as 0.00966 µM.

Consider `CCC1=CC2Cc3nc4cc(Cl)ccc4c(N)c3[C@@H](C1)C2` [HUPRINE X], for which the IC50 at Acetylcholinesterase came to 0.0011 µM.

With `CCC1=CC2Cc3nc4oc(C5CC5)nc4c(N)c3C(C1)C2` (racemic), the IC50 at Acetylcholinesterase came out at 50 µM.

On to `CC1=CC2Cc3nc4oc(C5CC5)nc4c(N)c3C(C1)C2` (racemic), for which the IC50 on Acetylcholinesterase came to 50 µM.

Consider `COc1cc2nc3c(c(N)c2cc1OC)C1CC(C)=CC(C3)C1` (racemic), for which the IC50 at Acetylcholinesterase is 11.7 µM.

Usually inhibition stands for the drop in the measured response relative to a control, in per cent. For `C#CCCCCCCN1CCc2cc(OC)c(OC)cc2C1c1cccc([N+](=O)[O-])c1` (centres undefined), the IC50 at Acetylcholinesterase is 8.08 µM. At Cholinesterase [2], the inhibition is under 1%.

Regarding `CC1=CC2Cc3nc4cc(Cl)ccc4c(NCCCl)c3C(C1)C2` (racemic), the IC50 at Acetylcholinesterase stood at 0.0433 µM.

`C#CCCCCCCN1CCc2cc(OC)c(OC)cc2C1c1ccc([N+](=O)[O-])cc1` (centres undefined): at Acetylcholinesterase, the IC50 was 2.92 µM. The inhibition on Cholinesterase [2] was under 1%.

As for `CC1=CC2Cc3nc4cc(Cl)ccc4c(O)c3C(C1)C2` (racemic), the IC50 at Acetylcholinesterase stood at 14.7 µM.

As to `CC1=CC2Cc3nc4cc(Cl)ccc4c(NCCN=[N+]=[N-])c3C(C1)C2` (racemic), the results for the IC50 at Acetylcholinesterase and on Cholinesterase [1] were 0.00869 µM and 2.35 µM, respectively. Also, the Ratio IC50 in the assay listed under Homo sapiens amounted to 270.

As to `COc1cc2c(cc1OC)C(c1cccc([N+](=O)[O-])c1)N(CCCCCCc1cn(CCNc3c4c(nc5cc(Cl)ccc35)CC3C=C(C)CC4C3)nn1)CC2` (racemic), at Acetylcholinesterase, the IC50 is 0.00395 µM. The Ratio IC50 in the assay filed under Homo sapiens was over 10000. The inhibition on Cholinesterase [3] came out at 6%.
